# Compound activity: PubChem, several laboratories
# In the library only some 3.8% were active in any assay of this set; here they are far more common.
# MC4R antag cAMP: MC4R antagonists of cAMP signaling, primary screen, cell-based, TR-FRET, antagonist arm of biased-ligand search | Melanocortin receptor 4 (Homo sapiens), P32245 | MC4R-expressing cells, MTII-stimulated cAMP, LANCE TR-FRET | inhibition, % at 6.5 µM | 360,000 tested, 0.48% active;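 active means inhibition above its plate's cutoff, the mean of tested wells on that plate plus 3 SD, cut at about 29% in these data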
# Target sequence (P32245 whole entry, looked up): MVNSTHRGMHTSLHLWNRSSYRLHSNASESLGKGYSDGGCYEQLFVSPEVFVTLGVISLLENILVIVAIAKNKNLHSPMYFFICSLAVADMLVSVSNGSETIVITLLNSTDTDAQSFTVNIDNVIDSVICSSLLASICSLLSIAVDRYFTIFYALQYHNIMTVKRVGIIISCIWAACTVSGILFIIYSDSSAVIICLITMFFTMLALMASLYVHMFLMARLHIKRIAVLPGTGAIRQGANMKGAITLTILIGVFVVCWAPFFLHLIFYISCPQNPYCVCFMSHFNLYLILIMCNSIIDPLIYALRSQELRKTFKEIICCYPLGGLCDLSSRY
#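 System: U2OS-MC4R stable cell line; Technique: Eu-cAMP/anti-cAMP TR-FRET, emission 671 nm; Repeats: single well per compound; Also added: Melanotan II; Dosing: one concentration, 6.5 µM nominal; Schedule: 30-min compound, 1-h challenge, 1-h detection, room temperature.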
# MC4R barr agon: MC4R agonists recruiting beta-arrestin, primary screen, cell-based, luminescence, agonist arm of biased-ligand search; activation, % at 8.9 µM; AID 540308, 2011; 360,000 tested, 0.98% active; U2OS MC4R beta-arrestin complementation; percent of melanotan II response, DMSO zero; Melanocortin receptor 4 (Homo sapiens), P32245;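 active means activation above a per-plate cutoff, the mean activation of sample wells on that plate plus 3 SD, cut at about 8% in these data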
# TMEM16A inh: TMEM16A chloride channel inhibitors, primary screen, cell-based, HTS; 310,000 tested, 1.2% active; HEK293 TMEM16A/YFP iodide influx fluorescence, ionomycin; normalized B-score (activity score, 25-100; higher = stronger inhibition) at 10 µM;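 active means ratio plate-corrected score three or more library SD toward inhibition, starting fluorescence score within five deviations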;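 further: score derived from kinetic fluorescence span divided by baseline fluorescence per well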
# CSC inhib: cancer stem cell viability inhibitors, primary screen, luminescence; cancer stem cell-like cells viability; inhibition, % at 7.5 µM; 300,000 tested, 1.1% active; in the data active means inhibition above about 75%; tested in HMLE shEcad cells
# TMEM16A act: TMEM16A chloride channel activators or potentiators, primary screen, cell-based, HTS. Anoctamin-1 (Mus musculus), Q8BHY3. HEK293 TMEM16A/YFP-H148Q/I152L, iodide quench fluorescence; hits give low values. B-score at 10 µM. 340,000 tested, 0.3% active. AID 623877, 2012;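 active means fluorescence-ratio B-score plate-corrected deviation score at least 3 library SD below zero, with starting fluorescence score within 5 deviations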;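 further: channel opened by trigger with iodide after compound preincubation; score built on the fluorescence ratio of max minus min over baseline; more negative score means more quench and so TMEM16A activation or potentiation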
# Beta apoptosis: inhibitors of cytokine-induced beta cell apoptosis, primary screen, luminescence; INS-1E cytokine-induced death, ATP luminescence, 48 h; percent of positive-control rescue, neutral wells zero; protection from apoptosis, % (no concentration beside the values); 300,000 tested, 0.8% active; AID 435005, 2010;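 active means Every replicate reaches about 75%, or at least half do and their mean reaches it too, limit read from the data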;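 further: higher means more ATP so stronger rescue from cytokine killing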
# Numbers stand for hits; . = inactive; / = not tested or not shown; + = active, no number.
SMILES,MC4R antag cAMP,MC4R barr agon,TMEM16A inh,CSC inhib,TMEM16A act,Beta apoptosis
Cc1cc(C(=O)COc2ccccc2Cl)c(C)n1-c1ccc2c(c1)OCO2,.,.,.,.,.,.
O=C(Nc1ccc2oc(-c3ccccc3)nc2c1)c1ccc2c(c1)OCCO2,.,.,25,.,.,.
Cc1cc(SCC(=O)N/N=C/c2ccc(O)cc2O)nc2ccccc12,.,.,.,133,.,.
O=C1CC(c2ccccc2)=C(c2ccccc2)C1c1ccccc1 (stereo unspecified),.,.,/,/,.,/
C/C(=N\NC(=O)c1cc(C)oc1C)c1ccc(C)c([N+](=O)[O-])c1,.,.,/,/,.,.
COc1cc(OC)cc(C(=O)NNC(=O)CCC(=O)c2cc(C)sc2C)c1,.,.,/,.,.,.
CS(=O)(=O)Nc1cccc(NC(=O)C2Cc3c(-c4ccco4)ccnc3O2)c1 (stereo unspecified),.,.,/,/,/,/
Cc1cccc(S(=O)Cc2ccc(C(=O)NC3CCN(Cc4ccccc4)CC3)o2)c1 (stereo unspecified),.,.,.,.,.,.
C#CCOCCOCCOCCNc1nc(N2CCN(C(=O)CCCCCCCCCCNC(=O)[C@H](CCCCN)n3cc(C)nn3)CC2)nc(N2CCN(C(=O)CCCCCCCCCCNC(=O)[C@@H]([C@H](C)CC)n3cc(CCCCCN)nn3)CC2)n1,52,.,25,168,-18,94
COc1ccccc1CNC(=O)COC(=O)c1nccnc1N,.,.,.,.,.,.
Cc1ccn2c(NC(=O)c3ccccc3)c(-c3ccccc3)nc2c1,.,.,.,.,.,.
CN1C(C(=O)NCc2cccc(Br)c2)CC2Cn3c(nc4cc(Cl)c(Cl)cc43)C21 (stereo unspecified),.,.,.,.,-4.8,.
O=C(CCN1C(=O)/C(=C\C=C\c2ccccc2)SC1=S)Nc1cccc(C(=O)O)c1,.,.,.,.,.,.
Cc1ccc(-c2csc(=Nc3cccnc3)n2CCCn2ccnc2)cc1C,.,.,25,.,.,.
CCn1nc(C)c(CNC(=O)c2ccc(OC3CCN(Cc4ccccn4)CC3)cc2)c1C,.,.,.,.,.,79
Cc1cc(=O)c(C(=O)Nc2cccc(C(=O)NC3CC3)c2)nn1-c1ccccc1,.,.,/,/,/,/
Cc1cccn2c(Nc3ccccc3)c(-c3ccccn3)nc12,.,.,.,.,.,78.2
COc1cc(CC(=O)N2CCN(S(=O)(=O)c3ccc(C)cc3)CC2)cc(OC)c1OC,.,.,/,.,.,.
C/C(=N/NC(=O)c1ccc(-c2ccccc2)cc1)c1cc(O)cc(O)c1,.,.,.,96,.,.
CC1=CC(C)(C)N(S(=O)(=O)c2ccc(F)cc2)c2ccc(C)cc21,.,.,.,87,.,.
O=C(COc1ccc(Br)cc1)Nc1ccc(N2CCOCC2)cc1N1CCOCC1,.,.,/,/,.,.
COc1ccccc1NC(=O)NC(=O)c1ccccc1,.,8.8,.,.,.,.
Cc1cc(NC(=O)COC(=O)c2cccc(OCc3ccccc3)c2)no1,.,8.5,.,.,.,.
Cc1ccc(S(=O)(=O)N2[C@@H](c3ccccc3)C(C(=O)O)=CC[C@H]2c2ccc(C(C)C)cc2)cc1,.,.,100,.,.,.
O=C(NC(=S)NCCc1ccccc1)C1CCCCC1,.,.,.,101.7,.,.
SMILES,MC4R antag cAMP,MC4R barr agon,TMEM16A inh,CSC inhib,TMEM16A act,Beta apoptosis
Cc1ccc(/C=[N+](/C)[O-])cc1,.,.,.,.,.,.
O=C(CN1C(=O)CCC1=O)c1ccc(-c2ccccc2)cc1,.,.,.,.,.,.
CCc1cc2c(COC(=O)c3cccc(S(C)(=O)=O)c3)cc(=O)oc2cc1O,.,.,.,.,.,.
O=c1cc(CNc2cc(C(F)(F)F)cc(C(F)(F)F)c2)nc2sccn12,.,.,.,81,.,.
CC(=O)Nc1ccc(C(=O)N2CCCCC2c2cc(C(=O)Nc3cccc(C#N)c3)no2)cc1 (stereo unspecified),.,.,/,/,/,/
COc1ccc(-c2nnc3sc(-c4cccs4)nn23)cc1OC,.,.,.,.,.,.
